# IMP-1 inhibitor – blocks Pseudomonas aeruginosa IMP-1 metallo-beta-lactamase. purified IMP-1, nitrocefin hydrolysis, epi-absorbance fluorescence. inhibition, % at 5.6 µM. 290,000 tested, 0.45% active;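 active means inhibition above the mean plus 3 SD of all compounds in the same screening run, cut at about 4.5% in these data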;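 further: 0% = IMP-1 with DMSO and 100% = DMSO wells lacking enzyme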
#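 System: purified IMP-1; amount: IMP-1 0.2 nM before substrate addition; compound: single dose, 5.6 µM; times: 25 °C, 15 min preincubation, 25 min reaction; signal: Epi-absorbance via hydrolysed-nitrocefin quenching of white-plate fluorescence, 480/530 nm, EDTA stop; benchmarks: DMSO with and without IMP-1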
# VIM-2 inh – blocks Pseudomonas aeruginosa VIM-2 metallo-beta-lactamase; purified VIM-2, nitrocefin hydrolysis, epi-absorbance fluorescence; inhibition, % at 5.6 µM; 290,000 tested, 0.89% active; AID 1527;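 active means inhibition above the mean of all tested compounds plus 3 SD, cutoff set per screening run, cut at about 7.5% in these data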;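 further: red hydrolysis product quenches plate fluorescence so inhibitors raise well fluorescence; 0% = enzyme with DMSO and 100% = DMSO without enzyme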
# HCV NS3 hel inh – blocks Hepatitis C virus NS3 helicase unwinding. NS3 helicase DNA unwinding, Cy5 molecular beacon fluorescence. inhibition, % at 10.9 µM. 290,000 tested, 0.56% active;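 active means inhibition above the mean of all tested compounds plus 3 SD, set per campaign, cut at about 35% in these data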;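 further: 0% = DMSO wells and 100% = thioflavine S control wells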
#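 Assay system – hepatitis C virus NS3 helicase domain fragment enzyme · Buffer or medium – MOPS pH 6.5, MgCl2, DTT, Tween20, BSA · Reagent – Cy5/quencher beacon DNA duplex and ATP to start · Compound – single 10.9 µM dose · Timing – 1 h at 25 °C · Technique – Cy5 beacon fluorescence read at start and 1 h · Measure – % inhibition of unwinding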
# HCV core dimer – blocks dimerization of HCV core protein; TR-FRET GST/Flag-core106 dimerization, 1536-well; inhibition, % at 5 µM; 300,000 tested, 0.33% active; AID 1899;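 active means inhibition above the mean of all tested compounds plus 3 SD, set per screening campaign, cut at about 45% in these data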
#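 Assay system – GST-tagged and Flag-tagged HCV core protein residues 1-106 · Quantity – core106 proteins, GST 13.5 nM and Flag 17 nM · Benchmarks – unlabelled core106 and no-GST-core106 wells · Read-out basis – percent inhibition of core106 dimerization signal · Detection – time-resolved FRET, ex 340 nm, em 617 and 671 nm · Schedule – 4 h at 22.5 °C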
# UBC9 SUMO inh – inhibitors of human SUMOylation (UBC9); inhibition, % at 35 µM; HTRF SUMOylation assay, SAE1/SAE2 + UBC9, in vitro; P63279; 290,000 tested, 0.36% active; in the data active means inhibition above about 50%, passing the limit was not always enough
# Target sequence (P63279 whole entry, looked up): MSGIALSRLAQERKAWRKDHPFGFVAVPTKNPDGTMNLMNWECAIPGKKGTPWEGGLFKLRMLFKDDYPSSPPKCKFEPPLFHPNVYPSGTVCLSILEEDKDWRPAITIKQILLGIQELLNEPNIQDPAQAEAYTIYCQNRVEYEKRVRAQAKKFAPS
# PHOSPHO1 block – PHOSPHO1 (human) inhibition. Q8TCT1. recombinant PHOSPHO1, absorbance phosphatase assay. inhibition, % at 13.3 µM. 290,000 tested, 1.1% active; in the data active means inhibition above about 60%
# Target sequence (Q8TCT1 whole entry, looked up): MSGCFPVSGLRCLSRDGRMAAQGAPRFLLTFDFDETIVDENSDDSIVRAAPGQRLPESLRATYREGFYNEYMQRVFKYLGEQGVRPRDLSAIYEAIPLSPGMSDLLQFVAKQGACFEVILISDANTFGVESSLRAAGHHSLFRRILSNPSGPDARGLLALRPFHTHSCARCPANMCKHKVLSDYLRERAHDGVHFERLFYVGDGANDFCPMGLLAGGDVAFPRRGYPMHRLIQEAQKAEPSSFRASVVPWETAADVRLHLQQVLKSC
# An asterisk follows results filed as active; · = no result shown. In the library only some 3.1% were active in any assay of this set; here they are far more common.
SMILES,IMP-1 inhibitor,VIM-2 inh,HCV NS3 hel inh,HCV core dimer,UBC9 SUMO inh,PHOSPHO1 block
COc1ccccc1CNC(=O)c1c(N)n(CCCN2CCOCC2)c2nc3ccccc3nc12,-4,2,-66,·,52*,31
O=C1OC(Nc2cc(Br)cc3cccnc23)c2ccccc21 (stereo unspecified),-2,3,7,19,88*,2
COc1ccc(C2=Nn3c(nnc3-c3cccnc3)SC2)cc1,-2,3,-5,·,1,-18
Cc1ccc(NC(=O)CCS(=O)(=O)c2cccc3nonc23)cc1,-2,-1,7,-2,3,24
CC(C)(CO)CNC(=O)CCc1nnc(C2(c3ccc(Cl)cc3)CCC2)o1,-3,-3,3,2,2,48
Oc1ccc(-c2cn3c(n2)SCC3)cc1O,-4,0,15,-18,35,80*
O=[N+]([O-])/C(=C\Nc1ccccc1)S(=O)(=O)c1ccccc1,-2,2,5,-5,7,20
Cc1nc(-c2ccc(NC(=O)c3ccccc3C)cc2)cs1,-2,-2,-5,0,3,46
CCN(Cc1ccncc1)C(=O)c1cc(COc2ccc(OC)cc2Cl)on1,-2,-4,-8,-1,14,18
CCN(CC)C(=O)c1sc2nc(N3CCOCC3)c3c(c2c1N)CCCC3,-4,0,-1,5,5,80*
CC(SC1=NCCN1S(=O)(=O)c1ccccc1)c1ccccc1 (stereo unspecified),-3,-3,-9,3,0,61*
O=C(COc1ccccc1-c1ccccc1)NN=C1CCCC1,-2,-3,6,1,-12,61*
O=C(N/N=C/c1ccc[nH]1)c1c[nH]c2ccccc12,1,0,17,·,5,·
Cc1cccc(-n2c(Cn3nc(C)c([N+](=O)[O-])c3C)n[nH]c2=S)c1,-1,1,-4,1,14,-61
O=C(Nc1ccccc1-c1nc2ccccc2[nH]1)c1ccc(N2C(=O)CCC2=O)cc1,-2,0,10,3,14,-31
Nc1c(C(=O)NCc2ccco2)sc2nc(N3CCOCC3)c3c(c12)CCCC3,1,8,18,15,6,92*
CCOC(=O)c1sc(NC(=S)NC(=O)C2CCCC2)cc1C,1,-1,-2,46*,-18,-2
COCCN1C(=O)/C(=C/c2ccc(N3CCCC3)cc2)SC1=S,4.5*,5,12,5,3,-12
O=C(/C=C/c1ccccc1[N+](=O)[O-])N1CCN(C(=O)c2ccco2)CC1,-2,-2,-7,-3,-2,24
Cc1ccc(-c2csc3ncn(C(C)C(=O)O)c(=O)c23)cc1 (stereo unspecified),-4,-3,6,5,8,19
NC(=O)c1ccc[n+](CC(=O)c2cccc([N+](=O)[O-])c2)c1,-5,-2,12,-4,14,26
NC(=O)COC(=O)c1cccc(S(=O)(=O)N2CCN(c3ccccc3)CC2)c1,-3,-2,-1,0,2,24
COc1cccc(OCc2nnc(SCC(=O)NCc3ccco3)n2CCc2ccccc2)c1,-2,-4,15,5,14,62*
CN1CCC(N(C)C(=O)/C(C#N)=C/c2ccc(OC(F)F)cc2)CC1,-1,0,3,·,8,34
COc1ccc(/C=C/C(=O)C2(O)CCCCC2)cc1OC,-3,-1,12,-2,4,40
Cc1c(Br)c(=O)oc2c(C)c(O)ccc12,-6,8.4*,3,-4,44,-22
O=C(NCCCN1CCCC1)c1ccc(CSCc2cccc(Cl)c2)o1,-3,-3,-3,-1,5,6
CC(CCc1ccccc1)NC(=O)/C=C/c1ccccc1 (stereo unspecified),-2,1,-8,0,12,64*
CCCCN(CC(=O)NCCOC)C(=O)Cn1nnc2ccccc21,-2,-1,-11,7,15,-20
